The text below walks through data of ChEMBL document CHEMBL4196093, “Small-Molecule Activator of UNC-51-Like Kinase 1 (ULK1) That Induces Cytoprotective Autophagy for Parkinson's Disease Treatment” (J Med Chem, 2018).

For experiment [1], the target named is T1, Serine/threonine-protein kinase ULK1 (Homo sapiens) (UniProt O75385).
T1 sequence (whole entry): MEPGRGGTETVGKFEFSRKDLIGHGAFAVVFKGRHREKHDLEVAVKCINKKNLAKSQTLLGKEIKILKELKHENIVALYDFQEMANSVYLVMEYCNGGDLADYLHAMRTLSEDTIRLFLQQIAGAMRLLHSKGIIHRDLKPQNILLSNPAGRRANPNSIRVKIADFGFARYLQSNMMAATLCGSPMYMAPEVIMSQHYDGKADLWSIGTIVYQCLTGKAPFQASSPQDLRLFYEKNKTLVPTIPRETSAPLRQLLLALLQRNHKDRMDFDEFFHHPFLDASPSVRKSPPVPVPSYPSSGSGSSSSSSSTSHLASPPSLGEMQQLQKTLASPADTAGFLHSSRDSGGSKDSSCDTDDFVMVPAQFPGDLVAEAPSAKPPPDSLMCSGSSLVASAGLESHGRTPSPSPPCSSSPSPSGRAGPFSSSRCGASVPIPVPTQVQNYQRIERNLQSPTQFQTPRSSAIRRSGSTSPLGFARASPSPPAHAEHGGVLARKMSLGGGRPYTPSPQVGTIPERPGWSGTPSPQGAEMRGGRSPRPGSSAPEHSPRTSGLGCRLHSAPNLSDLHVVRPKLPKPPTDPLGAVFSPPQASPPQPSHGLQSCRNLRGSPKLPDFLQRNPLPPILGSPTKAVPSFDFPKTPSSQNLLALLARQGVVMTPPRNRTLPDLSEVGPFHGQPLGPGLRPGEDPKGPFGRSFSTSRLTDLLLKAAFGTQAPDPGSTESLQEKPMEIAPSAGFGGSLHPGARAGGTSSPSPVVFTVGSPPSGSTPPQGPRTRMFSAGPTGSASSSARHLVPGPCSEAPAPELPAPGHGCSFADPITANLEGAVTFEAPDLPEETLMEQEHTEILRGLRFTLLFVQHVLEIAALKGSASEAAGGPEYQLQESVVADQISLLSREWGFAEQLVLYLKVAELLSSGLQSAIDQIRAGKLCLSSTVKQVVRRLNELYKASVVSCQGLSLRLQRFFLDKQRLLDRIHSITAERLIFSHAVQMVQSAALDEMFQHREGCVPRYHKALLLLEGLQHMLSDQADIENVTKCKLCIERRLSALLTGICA
Briefly: Induction of human recombinant N-terminal GST tagged-ULK1 (1 to 649 residues) kinase activity expressed in baculovirus infected insect Sf9 cells at 100 nM using MBP as substrate after 60 mins by ADP-glo assay relative to control. Summed up: (§1)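 Recombinant human ULK1 (10 ng) with MBP (0.1 µg/µl)/10 µM ATP and compound at 100 nM in 40 mM Tris pH 7.5, 20 mM MgCl2, 50 µM DTT, 0.1 mg/ml BSA. Incubated 60 min at room temperature; ADP-Glo luminescence read. Three independent experiments, mean ± SEM.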
On the technique in general: ADP-Glo turns the ADP formed in a reaction into a luminescent signal.

In experiment [2] the target is T1, Serine/threonine-protein kinase ULK1 (Homo sapiens). The experiment is described as follows: Induction of ULK1-mediated autophagy in human SH-SY5Y cells at 1 uM after 6 hrs by MDC-staining based flow cytometric analysis relative to control. The format is cell-based. Summed up: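 Autophagy scored as percentage of MDC-positive SH-SY5Y cells by flow cytometry after 1 µM compound; mean ± SEM.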
A general note: In flow cytometry, cells or beads pass a laser one at a time.

The target is the same in experiment [3]. The experiment is described as follows: Induction of human recombinant N-terminal GST tagged-ULK1 (1 to 649 residues) kinase activity expressed in baculovirus infected insect Sf9 cells at 100 nM using MBP as substrate after 60 mins by ADP-glo assay relative to (R)-2-(3-(3,5-Bis(trifluoromethyl)phenyl)thioureido)-N-(2,4-difluorophenyl)-2-phenylacetamide. The essentials: as §1

Experiment [4] has as its target T2, Serine/threonine-protein kinase ULK1 (Homo sapiens, UniProt O75385).
T2 sequence (O75385 whole entry): T1 sequence (whole entry)
Briefly: Induction of human recombinant N-terminal GST tagged-ULK1 (1 to 649 residues) kinase activity expressed in baculovirus infected insect Sf9 cells using MBP as substrate after 60 mins by ADP-glo assay. Summed up: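 ULK1 (10 ng) incubated with MBP (0.1 µg/µl)/10 µM ATP and a compound concentration series in Tris pH 7.5/MgCl2/DTT/BSA buffer for 60 min at room temperature. ADP-Glo luminescence read. EC50 derived from the curve; Emax normalized to maximal response of the reference activator.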

The structures appear in SMILES notation.

With `CN1CCN(CC(OC(=O)c2ccc3c(c2)OCO3)c2ccccc2)CC1` (stereo not given), the Activity in experiment [1] is 197%; in experiment [2], 14.7%. Further, the fold change (FC) in experiment [3] worked out at 0.692. In addition, the EC50 (as a rule, the concentration needed to bring the measured effect to its halfway point) in experiment [4] stood at 54.8 nM.
In the case of `CN1CCN(CC(OC(=O)c2cccc(Br)c2)c2ccccc2)CC1` (stereo not given), the Activity in experiment [1] was determined as 159%; in experiment [2], 11.4%.
For `COc1ccc(CCNC(=O)N[C@@H](C(=O)Nc2cccc(Cl)c2)c2ccccc2)cc1OC`, the Activity in experiment [1] is 168%; in experiment [2] it was 31.1%.
The matching figures for `COc1ccc(NC(=O)N[C@@H](C(=O)Nc2ccccc2C)c2ccccc2)cc1`: 158% and 30.4%.
Regarding `O=C(Nc1ccc(F)cc1F)[C@H](NCCc1ccc(Cl)c(Cl)c1)c1ccccc1`, the Activity was 174% in experiment [1] and 31.4% in experiment [2].
The matching figures for `Cc1ccccc1NC(=O)[C@H](NC(=O)Nc1cccc(Cl)c1)c1ccccc1`: 156% and 27.4%.
The matching figures for `Cc1ccccc1NC(=O)[C@H](NCCc1cccc2ccccc12)c1ccccc1`: 137% and 11%.
As for `O=C(Nc1ccc(F)cc1F)[C@H](NCCc1ccc(F)cc1)c1ccccc1`, the Activity came out at 202% in experiment [1] and 30.1% in experiment [2]. Besides, the fold change (FC) in experiment [3] turned out to be 0.742. Also, in experiment [4], the EC50 was 40.8 nM.
Take `COc1ccc(N2CCN(CC(OC(=O)c3ccccc3F)c3ccccc3)CC2)cc1` (stereo not given): the Activity in experiment [1] is 152%; in experiment [2] it was 11.8%.
The matching figures for `O=C(Nc1cccc(Cl)c1)N[C@@H](C(=O)Nc1cccc(Br)c1)c1ccccc1`: 152% and 24.1%.
On to `Cc1ccc(NC(=O)N[C@@H](C(=O)Nc2cc(F)ccc2F)c2ccccc2)cc1`, for which the Activity stood at 153% in experiment [1] and 24% in experiment [2].
Take `Cc1ccccc1NC(=O)[C@H](NC(=O)Nc1ccc(C(F)(F)F)cc1)c1ccccc1`: the Activity was 183% in experiment [1] and 38.4% in experiment [2].
In the case of `COc1ccc(NC(=O)[C@H](NC(=O)NCCc2ccc(OC)c(OC)c2)c2ccccc2)cc1`, the figures for the Activity in experiment [1] and in experiment [2] were 141% and 21.1%, respectively.
`Clc1ccc(CO[C@@H](Cn2ccnc2)c2ccc(Cl)cc2Cl)cc1`: the fold change (FC) in experiment [3] was found to be 0.324. The EC50 in experiment [4] was found to be 263 nM.
Consider `COc1ccc(CCN[C@@H](C(=O)Nc2ccc(F)cc2F)c2ccccc2)cc1OC`, for which the Activity is 151% in experiment [1] and 22.4% in experiment [2].
On the same counts, the results for `CN1CCN(CC(OC(=O)c2ccccc2)c2ccccc2)CC1` (stereo not given) are 156% and 9.59%.
On the same counts, the results for `Cc1ccccc1NC(=O)[C@H](NCCc1ccc([N+](=O)[O-])cc1)c1ccccc1` are 142% and 16.6%.
The matching figures for `COc1cccc(CCN[C@@H](C(=O)Nc2ccc(F)cc2F)c2ccccc2)c1`: 148% and 20.6%.
With `C[C@@H](NC(=O)[C@H](NC(=O)Nc1cccc2ccccc12)c1ccccc1)c1ccccc1`, the Activity turned out to be 149% in experiment [1] and 19.6% in experiment [2].
Take `O=C(Nc1cccc2ccccc12)N[C@@H](C(=O)Nc1cccc(Br)c1)c1ccccc1`: the values for the Activity in experiment [1] and in experiment [2] were 150% and 24.6%, respectively.
As for `CN1CCN(CC(OC(=O)c2ccccc2F)c2ccccc2)CC1` (stereo not given), the figures for the Activity in experiment [1] and in experiment [2] were 149% and 6.56%, respectively.
The matching figures for `COc1ccc(N2CCN(CC(OC(=O)c3cccc(C)c3)c3ccccc3)CC2)cc1` (stereo not given): 141% and 8.56%.
On the same counts, the results for `O=C(Nc1ccccc1Cl)N[C@@H](C(=O)Nc1cc(F)ccc1F)c1ccccc1` are 144% and 19.6%.
On the same counts, the results for `COc1ccc(NC(=O)N[C@@H](C(=O)Nc2cccc(Br)c2)c2ccccc2)cc1` are 157% and 28.6%.
As to `O=C(Nc1cccc(Cl)c1)N[C@@H](C(=O)Nc1cc(F)ccc1F)c1ccccc1`, the Activity in experiment [1] came out at 159%; in experiment [2], 24.7%.
The matching figures for `COc1ccc(CCN[C@@H](C(=O)Nc2ccccc2C)c2ccccc2)cc1OC`: 147% and 18.1%.
The matching figures for `COc1ccc(N2CCN(CC(OC(=O)c3ccc(Cl)cc3Cl)c3ccccc3)CC2)cc1` (stereo not given): 150% and 11.8%.
As for `Cc1ccccc1NC(=O)[C@H](NC(=O)Nc1ccccc1Cl)c1ccccc1`, the results for the Activity in experiment [1] and in experiment [2] were 30.4% and 36.8%, respectively.
With `C[C@@H](NC(=O)[C@H](NC(=O)Nc1ccccc1Cl)c1ccccc1)c1ccccc1`, the Activity is 158% in experiment [1] and 19.3% in experiment [2].
`COc1ccc(NC(=O)N[C@@H](C(=O)N[C@H](C)c2cc(F)ccc2F)c2ccccc2)cc1`: the Activity was 153% in experiment [1] and 30.9% in experiment [2].
The matching figures for `O=C(Nc1cc(F)ccc1F)[C@H](NC(=S)Nc1ccccc1)c1ccccc1`: 197% and 39.4%.
As to `CN1CCN(CC(OC(=O)c2ccc3ncccc3c2)c2ccccc2)CC1` (stereo not given), the Activity in experiment [1] amounted to 181%; in experiment [2] it was 12.5%.
On the same counts, the results for `Cc1ccc(NC(=O)N[C@@H](C(=O)Nc2cccc(Br)c2)c2ccccc2)cc1` are 147% and 25.4%.
